Assay outcomes: PubChem BioAssay, several laboratories
BB579 growth dn: growth inhibitors of yeast BB579 in restrictive medium, primary screen, yeast lifespan-shortening project, S. cerevisiae; 140,000 tested, 0.51% active; inhibition, % at 10 µM; OD615, 48 h; AID 804, 2007;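 active = inhibition above a set limit, 3 SD over the mean compound inhibition, cut at about 44% in these data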
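System: Saccharomyces cerevisiae DeaD strain BB579, replicative lifespan model yeast. Buffer or medium: restrictive glucose-based CSMM-D medium. Doses: one dose, 10 µM compound with 0.25% DMSO. Timing: 4 h preincubation and 48 h exposure at 30 °C. Detection: turbidity as optical density at 615 nm. Benchmarks: amphotericin B 10 µg/mL, positive.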
Yeast lifespan up: compounds extending yeast replicative lifespan, primary screen, S. cerevisiae, OD615; S. cerevisiae growth with nicotinamide; deaD strain in restrictive glucose medium; inhibition of the nicotinamide effect, % at 10 µM; 130,000 tested, 0.68% active; AID 775, 2007;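 active = inhibition above a set limit, placed 3 SD over the median of all compounds, cut at about 26% in these data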;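 note: 0% = nicotinamide-treated wells and 100% = cells grown without nicotinamide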
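assay system = DeaD-strain S. cerevisiae | measured by = absorbance at 615 nm | probe or stimulus = nicotinamide 1.5 mM | buffer or medium = CSMM-D glucose medium, restrictive | times = 48 h at 30 °C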
Measles CPE: compounds protecting cells from measles virus cytopathic effect, primary screen, measles RdRp inhibitor project, single point, MLSMR library, absorbance; Measles virus-infected cells, CPE protection; protection (pct of control), % at 4 µM; 140,000 tested, 1.5% active; in the data active = protection mostly above about 24%, no sharp cut-off; inactive = mostly below about 26%
RAM inhibit: inhibitors of the yeast RAM network, primary screen, dse1pr::URA3 reporter, 5-FOA selection. AID 868, 2007. S. cerevisiae dse1pr::URA3 reporter, 5-FOA growth OD615, 2 d; analog-sensitive cbk1-as2 kinase mutant strain. inhibition, % at 50 µM. 190,000 tested, 1.8% active;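 active = inhibition above a set limit, 3 SD over mean compound inhibition, cut at about 8.4% in these data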;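 note: 0% = DMSO-only wells with no growth and 100% = 10 µM 1-NA-PP1 full growth; inhibition rescues growth on 5-FOA so higher OD means more RAM inhibition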
Starred values were filed as active, the others as inactive; nt = no result given. Sampled rows, rich in hits. Any-hit rate of the full collection: about 3.8%.

SMILES	BB579 growth dn	Yeast lifespan up	Measles CPE	RAM inhibit
CC(C)C(=O)NCCc1c[nH]c2ccccc12	-19	4	6	0
CCOc1ccc(C2=NNC(c3cccnc3)=Nc3ccc(OC)cc32)cc1	nt	nt	nt	3
Nc1c(Nc2ccccc2)c2ccccc2oc1=O	48*	-26	11	9.8*
CC(C)(C)OC(=O)N1CCN(c2ccc([N+](=O)[O-])cc2)CC1	nt	nt	nt	0
COc1ccc(NC(=O)C/C(C)=N/NC(=O)C(=O)NC2CCCCC2)c(OC)c1	nt	nt	nt	1
Cc1nn(Cc2ccccc2)c(C)c1NC(=O)Cn1nc([N+](=O)[O-])c(Cl)c1C	-21	-4	14	0
CCn1cc([N+](=O)[O-])c(C(=O)N2N=C(c3ccccc3)CC2c2ccc([N+](=O)[O-])cc2)n1 (stereo not drawn)	-22	-7	27*	2
COc1ccc2nc(NC(=S)NC(=O)c3ccco3)sc2c1	nt	nt	nt	0
CN(CC(=O)NC1CCCCCCC1)S(=O)(=O)c1cnc[nH]1	nt	nt	nt	4
CCCc1nn(C)c2c1C(c1ccncc1)C(C#N)=C(N)O2 (stereo not drawn)	-3	-10	40*	-1
CN(C)S(=O)(=O)c1ccc(Cl)c(NC(=O)CSc2nc3c(cc2C#N)C(=O)CC(C)(C)C3)c1	-26	0	7	9.1*
COc1ccc(NC(=O)CN(C)C(=O)c2oc3ccccc3c2C)cc1	nt	nt	nt	1
Cc1nn(C)c(C)c1S(=O)(=O)N(CC(=O)N1CCc2ccccc21)c1ccc(C(C)C)cc1	-35	-12	14	2
Cc1cc(C(=O)CN2C(=O)NC3(CCCc4ccccc43)C2=O)c(C)n1C (stereo not drawn)	-33	13	5	1
CCc1ccccc1NS(=O)(=O)c1ccc2c(c1)NC(=O)CC(=O)N2	-25	3	37*	2
CCCCNc1c(C(=O)OCC)c(=O)[nH]c2ccccc12	-30	-4	9	0
CC(C)OC(=O)c1cn(-c2ccccc2)nc1-c1ccc2c(c1)OCCO2	1	-2	9	11*
O=C(Nc1ccc(C(=O)NC2CCCCC2)cc1)c1cccnc1	nt	nt	nt	0
CC(Oc1ccc(C#N)cc1)C(=O)c1ccc(F)c(F)c1 (stereo not drawn)	nt	nt	nt	2
COc1cc(OC)c2c(OC)cccc2n1	-2	-6	92*	2
C=CCn1c(=O)c(C(=O)OCC)c(O)c2ccccc21	nt	nt	nt	-3
Cc1cccc2[nH]c(SCC(=O)N3CCOCC3)nc12	nt	nt	nt	2
C=CCn1c(-c2ccc(OC)cc2)csc1=Nc1c(C)n(C)n(-c2ccccc2)c1=O	-38	100*	2	2
CC(C)=C(NC(=O)c1ccccc1)C(=O)Nc1cccc(C(=O)O)c1	nt	nt	nt	2
COc1ccc(C(=O)N/N=C/c2cc3ccccc3[nH]c2=S)cc1	-67	6	21	9.5*
SMILES	BB579 growth dn	Yeast lifespan up	Measles CPE	RAM inhibit
O=C(Nc1nc(-c2ccccc2)ns1)c1cccs1	-36	-15	33*	3
O=c1oc2ccccc2c(N2CCCC2)c1CN1CCCC1	86*	-9	4	0
CN(C)c1ccc(/C=N/NC(=O)C2COc3ccccc3O2)o1 (stereo not drawn)	-36	-6	17*	0
O=C(Nc1ccccc1C(=O)O)c1ccc(Br)c(S(=O)(=O)NCc2ccccc2)c1	nt	nt	nt	11*
CCCCCCCCCS(=O)(=O)N/N=C/c1cccc([N+](=O)[O-])c1	-6	-3	14	8.7*
COc1ccccc1NC(=O)C1CCCN(c2nc(C)cc(C)n2)C1 (stereo not drawn)	-31	nt	33*	1
CCOc1ccc(CCNC(=O)c2cc3sccc3n2CC)cc1OCC	-25	2	12	9.0*
CCc1ccc(S(=O)(=O)NCc2cn3ccsc3n2)s1	18	-4	4	2
Cc1[nH]c(=O)[nH]c(=O)c1S(=O)(=O)N(CC(C)C)CC(C)C	nt	nt	nt	0
COc1ccc(C2NC(=O)c3sc4nc(C)c(C(C)=O)c(-c5ccc(Cl)cc5)c4c3N2)cc1 (stereo not drawn)	-71	-13	13	10*
COc1cc(NC(=S)N2CCN(c3ccccn3)CC2)cc(OC)c1OC	nt	nt	nt	2
O=C(CN1C(=O)c2ccccc2C1=O)N1CCN(C2c3ccccc3-c3ccccc32)CC1	-5	-3	21	1
O=C(C(Cc1ccccc1)n1cccc1)N1CCN(c2cccc(Cl)c2)CC1 (stereo not drawn)	-5	2	7	8.7*
CC1(C)CC(=O)C(C=NCCN2CCNC2=O)=C(O)C1	-33	3	35*	1
COc1cc2c(=O)n(CCCC(=O)NCC3CCCO3)c(=O)n(CC(=O)c3ccc(F)cc3)c2cc1OC (stereo not drawn)	nt	nt	nt	5
COC(=O)c1c(NC(=O)/C=C/C(=O)O)sc(Cc2ccccc2)c1C	-37	1	4	4
O=C(CSc1nc(-c2ccco2)cc(C(F)(F)F)n1)N1CCN(c2ccc(Cl)cc2)CC1	-42	nt	70*	3
O=C(O)c1[nH]c2ccc(Cl)cc2c1CC(=O)N1CCN(c2ccccc2)CC1	-26	-11	3	11*
O=C(Oc1ccccc1[N+](=O)[O-])c1cccnc1	19	-12	29*	3
CCN(C(=O)CSc1nc2ccccc2c(=O)n1C(C)COC)C1CCS(=O)(=O)C1 (stereo not drawn)	nt	nt	nt	1
Cc1noc(C)c1CSc1nnc(-c2c[nH]c3ccccc23)n1-c1ccc(Cl)cc1	-32	-1	9	9.4*
CCOc1ccc(OCc2ccc(C(=O)Nc3ccc(Cl)cn3)o2)cc1	-9	-19	4	4
Fc1ccc(-c2csc(N3CCC(c4ccccc4)C3)n2)cc1 (stereo not drawn)	-6	-14	9	3
COc1ccc(Nc2nnc(SCC(=O)NC(=O)Nc3ccc4c(c3)OCCO4)s2)cc1	nt	nt	nt	6
CC1=CS/C(=C(/C#N)C(=O)N2CCOCC2)N1c1ccccc1	-12	-5	3	0
SMILES	BB579 growth dn	Yeast lifespan up	Measles CPE	RAM inhibit
O=C1Nc2ccccc2S/C1=C/Nc1cccc(Cl)c1	-1	-7	5	8.4*
COc1ccc(C2=NN(c3nc(-c4ccccc4)c(CC(=O)O)s3)C(c3ccco3)C2)cc1 (stereo not drawn)	-13	31*	5	4
CC(C)c1nc(SCC(=O)N2CC(=O)Nc3ccccc32)c2ccccc2n1	nt	nt	nt	8
COc1cccc(C(=O)NC2CCCC2)c1	nt	nt	nt	2
O=C(c1ccco1)n1nc(-c2ccc(Cl)cc2)nc1NCc1ccco1	-73	7	2	9.4*
CCOC(=O)C(=NC(C)CC)NNc1ccc(Br)cc1 (stereo not drawn)	93*	-7	10	0
Oc1ccc(/C=N/NC(=S)NCc2ccco2)cc1	-12	-16	41*	1
Cc1ccc(S(=O)(=O)ON2C(=O)c3cccc4cccc(c34)C2=O)cc1	-39	34*	26	2
CCC(c1nnc(SCC(=O)N2CC3(C)CC2CC(C)(C)C3)o1)N(C)C (stereo not drawn)	-26	-2	48*	3
O=C(Cn1cnc2c(nnn2-c2ccccc2)c1=O)N1CCCc2ccccc21	-27	-4	53*	2
